# In ChEMBL document CHEMBL4052833, “Design, Synthesis, and Biological Activity of New N-(Phenylmethyl)-benzoxazol-2-thiones as Macrophage Migration Inhibitory Factor (MIF) Antagonists: Efficacies in Experimental Pulmonary Hypertension” (J Med Chem, 2018):
# The source made the active and inactive calls. No cut-off for these calls is given here.
# Assays:
# DU-145 [1] = assay: Inhibition of cell survival in MIF dependent human DU145 cells at 100 uM after 24 hrs by MTT assay; assay type: functional; conditions: for inhibition at 100 µM: DU-145, 24 h
# In short: (§1)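 DU-145 (RPMI) or iPAH endothelial cells (MCDB131) grown 24 h with 10% FCS, washed, then exposed 24 h serum-free to 10, 50 or 100 µM compound. MTT 5 mg/mL added for 6 h, medium removed, DMSO added, absorbance read at 590 nm.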
# [2] = molecular target: T1, Macrophage migration inhibitory factor (Homo sapiens, UniProt P14174); assay: Inhibition of recombinant human MIF tautomerase activity using 4-HPP as substrate preincubated for 15 mins followed by substrate addition measured after 360 secs
# T1 sequence (P14174 whole entry): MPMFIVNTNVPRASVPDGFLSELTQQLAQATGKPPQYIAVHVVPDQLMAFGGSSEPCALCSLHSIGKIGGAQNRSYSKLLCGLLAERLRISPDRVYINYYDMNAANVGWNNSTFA
# In short: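 Recombinant human MIF (100 nM) preincubated 15 min with 8 inhibitor concentrations, 0–10 µM; 4-HPP substrate, pre-equilibrated overnight at 4°C in 50 mM ammonium acetate, added in 0.435 M boric acid pH 6.6 at room temperature. Absorbance increase at 305 nm followed over 0–360 s; Ki determined; at least 3 independent replicates.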
# DU-145 [3] = assay: Induction of apoptosis in human DU145 cells assessed as viable cells at 100 uM by Annexin V-FITC-staining based FACS analysis (reference value: 94.9%); assay type: functional; conditions: read-out: Activity
# DU-145 [4] = assay: Antiproliferative activity against human DU145 cells by BrdU-incorporation based time-resolved fluorescence analysis
# Rattus norvegicus [5] = assay: Cardiotoxicity in MCT-induced pulmonary hypertension Wistar rat model assessed as induction of cardiac fibrosis at 30 mg/kg/day administered via oral gavage for 2 weeks starting from 2 weeks post MCT challenge measured post last dose by picrosirius red staining based assay; assay type: toxicity, organism-based; conditions: in vivo, 336 h
# In short: (§2)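 Monocrotaline rat model as above (60 mg/kg s.c.; daily gavage 30 mg/kg/day for 2 weeks starting 2 weeks post-MCT, DMSO/propylene glycol/saline vehicle). Heart sections deparaffinized and stained with Picrosirius red for collagen; collagen area fraction scored in right and left ventricle myocardium against control rats.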
# DU-145 [6] = assay: Induction of apoptosis in human DU145 cells at 100 uM by TUNEL assay; assay type: functional, cell-based
# Rattus norvegicus [7] = assay: Cardiotoxicity in MCT-induced pulmonary hypertension Wistar rat model assessed as effect on collagen area fraction in left ventricle at 30 mg/kg/day administered via oral gavage for 2 weeks starting from 2 weeks post MCT challenge measured post last dose by picrosirius red staining based assay; assay type: toxicity, organism-based; conditions: in vivo, 336 h; in short: as §2
# [8] = molecular target: T2, Macrophage migration inhibitory factor (Homo sapiens) (UniProt P14174); assay: Inhibition of recombinant human MIF-induced AKT phosphorylation in idiopathic pulmonary arterial hypertension patient derived primary pulmonary endothelial cells by Western blot analysis
# T2 sequence (whole entry): T1 sequence (P14174 whole entry)
# In short: (§3)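 iPAH-derived pulmonary endothelial cells stimulated with 50 ng/mL recombinant MIF (endotoxin <0.07 EU/µg) with increasing antagonist doses; lysed and sonicated in RIPA with protease/phosphatase inhibitors, 30 µg protein immunoblotted for pAKT/AKT and pERK1/2/ERK.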
# [9] = molecular target: T2, Macrophage migration inhibitory factor (Homo sapiens); assay: Inhibition of recombinant human MIF-induced ERK phosphorylation in idiopathic pulmonary arterial hypertension patient derived primary pulmonary endothelial cells by Western blot analysis; in short: as §3
# Rattus norvegicus [10] = assay: Toxicity in MCT-induced pulmonary hypertension Wistar rat model assessed as change in body weight at 30 mg/kg/day administered via oral gavage for 2 weeks starting from 2 weeks post MCT challenge; assay type: organism-based; conditions: in vivo, 336 h
# In short: (§4)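 Young male Wistar rats (100 g) given single subcutaneous monocrotaline 60 mg/kg; from 2 weeks later, dosed daily by gavage for 2 weeks at 30 mg.kg.day-1 in 33% DMSO in propylene glycol:saline (68:32), or vehicle alone. Under isoflurane, jugular catheter advanced into pulmonary artery for pressure; cardiac output by thermodilution; RV hypertrophy as Fulton index.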
# DU-145 [11] = assay: Induction of apoptosis in human DU145 cells assessed as late apoptotic cells at 100 uM by Annexin V-FITC-staining based FACS analysis (reference value: 2.34%); assay type: functional
# Rattus norvegicus [12] = assay: Anti-hypertensive activity in MCT-induced pulmonary hypertension Wistar rat model assessed as reduction in right ventricular hypertrophy at 30 mg/kg/day administered via oral gavage for 2 weeks starting from 2 weeks post MCT challenge measured post last dose; assay type: functional, organism-based; in short: as §4
# Rattus norvegicus [13] = assay: Toxicity in MCT-induced pulmonary hypertension Wistar rat model assessed as change in heart rate at 30 mg/kg/day administered via oral gavage for 2 weeks starting from 2 weeks post MCT challenge; assay type: organism-based; conditions: in vivo, 336 h; in short: as §4
# Rattus norvegicus [14] = assay: Cardioprotective activity in MCT-induced pulmonary hypertension Wistar rat model assessed as reversal of increased collagen fibers in endomysium at 30 mg/kg/day administered via oral gavage for 2 weeks starting from 2 weeks post MCT challenge measured post last dose by picrosirius red staining-based assay; assay type: functional, organism-based; in short: as §2
# Rattus norvegicus [15] = assay: Anti-hypertensive activity in MCT-induced pulmonary hypertension Wistar rat model assessed as reduction in mean pulmonary artery pressure at 30 mg/kg/day administered via oral gavage for 2 weeks starting from 2 weeks post MCT challenge measured post last dose; assay type: functional, organism-based; in short: as §4
# DU-145 [16] = assay: Induction of apoptosis in human DU145 cells assessed as increase in caspase 3/7 activity after 24 hrs by fluorescence based assay; assay type: functional, cell-based
# In short: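 DU-145 cells exposed to increasing doses for 24 h; caspase-3/7 activity measured by fluorogenic Apo-ONE read-out.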
# Rattus norvegicus [17] = assay: Toxicity in MCT-induced pulmonary hypertension Wistar rat model assessed as change in systemic blood pressure at 30 mg/kg/day administered via oral gavage for 2 weeks starting from 2 weeks post MCT challenge; assay type: organism-based; conditions: in vivo, 336 h; in short: as §4
# Rattus norvegicus [18] = assay: Anti-hypertensive activity in MCT-induced pulmonary hypertension Wistar rat model at 30 mg/kg/day administered via oral gavage for 2 weeks starting from 2 weeks post MCT challenge; assay type: functional, organism-based; in short: as §4
# [19] = Aqueous solubility in pH 7.4 PBS buffer at […] after 24 hrs; assay type: physicochemical
# DU-145 [20] = assay: Inhibition of cell survival in MIF dependent human DU145 cells after 24 hrs by MTT assay; assay type: functional, cell-based; conditions: DU-145, 24 h; in short: as §1
# [21] = Inhibition of cell survival in idiopathic pulmonary arterial hypertension patient derived primary pulmonary endothelial cells at 100 uM after 24 hrs by MTT assay; assay type: functional; conditions: Homo sapiens; in short: as §1
# DU-145 [22] = assay: Induction of apoptosis in human DU145 cells assessed as early apoptotic cells at 100 uM by Annexin V-FITC-staining based FACS analysis (reference value: 2.5%); assay type: functional
# DU-145 [23] = assay: Induction of apoptosis in human DU145 cells assessed as necrotic cells at 100 uM by Annexin V-FITC-staining based FACS analysis (reference value: 0.22%); assay type: functional
smiles,measurement,setting,value
Fc1ccc2oc(=S)n(Cc3ccccc3)c2c1,inhibition at 100 µM,DU-145 [1],31%
Cc1cccc2oc(=S)n(Cc3ccccc3)c12,inhibition,DU-145 [1],inactive
CC(C)c1ccc2oc(=S)n(Cc3ccccc3)c2c1,Ki,[2],1000 to 3000 nM
same,inhibition,DU-145 [1],inactive
Cc1ccc2oc(=S)n(Cc3ccccc3F)c2c1,inhibition at 100 µM,DU-145 [1],28%
COC(=O)CC1CC(c2ccc(O)cc2)=NO1 (configuration not stated),inhibition at 100 µM,DU-145 [1],8%
Cc1ccc2oc(=S)n(Cc3ccccc3O)c2c1,inhibition,DU-145 [1],inactive
Cc1ccc2oc(=S)n(Cc3cccc(O)c3)c2c1,Ki,[2],100 to 600 nM
same,inhibition at 100 µM,DU-145 [1],46%
S=c1oc2ccc(Cl)cc2n1Cc1ccccc1,inhibition at 100 µM,DU-145 [1],34%
FC(F)(F)c1ccc2oc(=S)n(Cc3ccccc3)c2c1,inhibition at 100 µM,DU-145 [1],48%
CC(C)(C)c1ccc2oc(=S)n(Cc3ccccc3)c2c1,inhibition,DU-145 [1],inactive
Cc1ccc2oc(=S)n(Cc3cccc(F)c3)c2c1,inhibition at 100 µM,DU-145 [1],46%
Cc1ccc2c(c1)oc(=S)n2Cc1ccccc1,inhibition at 100 µM,DU-145 [1],24%
Oc1cc(Cn2c(=S)oc3ccc(C(F)(F)F)cc32)ccc1F,viability at 100 µM,DU-145 [3],47.9%
same,Activity,DU-145 [4],Dose-dependent effect
same,Activity,Rattus norvegicus [5],Non-Toxic
same,Activity,DU-145 [6],Active
same,Ki,[2],300 to 1000 nM
same,Activity,Rattus norvegicus [7],Non-Toxic
same,inhibition,[8],Dose-dependent effect
same,inhibition,[9],Dose-dependent effect
same,Activity,Rattus norvegicus [10],Non-Toxic
same,Activity,DU-145 [11],14.5%
same,Activity,Rattus norvegicus [12],Active
same,inhibition at 100 µM,DU-145 [1],84%
same,Activity,Rattus norvegicus [13],Non-Toxic
same,Activity,Rattus norvegicus [14],Active
same,Activity,Rattus norvegicus [15],Active
same,Activity,DU-145 [16],Dose-dependent effect
same,Activity,Rattus norvegicus [17],Non-Toxic
same,Activity,Rattus norvegicus [18],Active
same,solubility at 24 h,[19],3 to 4 µM
same,EC50,DU-145 [20],60500 nM
same,inhibition at 100 µM,[21],70%
same,Activity,DU-145 [22],16.7%
same,Activity,DU-145 [23],20.8%
Cc1ccc2oc(=S)n(Cc3ccccc3)c2c1,Ki,[2],1000 to 3000 nM
same,inhibition at 100 µM,DU-145 [1],36%
S=c1oc2ccccc2n1Cc1ccccc1,inhibition,DU-145 [1],inactive
Cc1ccc2oc(=S)n(Cc3ccc(F)c(O)c3)c2c1,Ki,[2],2000 to 5000 nM
same,inhibition at 100 µM,DU-145 [1],31%
Cc1ccc2oc(=S)n(Cc3cccc([N+](=O)[O-])c3)c2c1,inhibition at 100 µM,DU-145 [1],24%
COc1ccc2oc(=S)n(Cc3cccc(O)c3)c2c1,inhibition at 100 µM,DU-145 [1],16%
Cc1ccc2oc(=S)n(Cc3ccc(Cl)cc3)c2c1,inhibition at 100 µM,DU-145 [1],22%
Cc1ccc2oc(=S)n(Cc3ccccc3Cl)c2c1,inhibition,DU-145 [1],inactive
Cc1ccc2oc(=S)n(Cc3ccccc3C)c2c1,inhibition,DU-145 [1],inactive
COc1ccccc1Cn1c(=S)oc2ccc(C)cc21,inhibition at 100 µM,DU-145 [1],29%
Cc1ccc2oc(=S)n(Cc3ccc([N+](=O)[O-])cc3)c2c1,inhibition at 100 µM,DU-145 [1],13%
Cc1cccc(Cn2c(=S)oc3ccc(C)cc32)c1,inhibition at 100 µM,DU-145 [1],32%
COc1cccc(Cn2c(=S)oc3ccc(C)cc32)c1,inhibition at 100 µM,DU-145 [1],47%
Cc1ccc2oc(=O)n(Cc3ccccc3)c2c1,inhibition,DU-145 [1],inactive
Cc1ccc(Cn2c(=S)oc3ccc(C)cc32)cc1,inhibition,DU-145 [1],inactive
Cc1ccc2oc(=S)n(Cc3ccc(F)cc3)c2c1,inhibition at 100 µM,DU-145 [1],25%
O=c1oc2ccc(C(F)(F)F)cc2n1Cc1ccc(F)c(O)c1,inhibition,DU-145 [1],inactive
Cc1ccc2oc(=S)n(Cc3ccccc3[N+](=O)[O-])c2c1,inhibition at 100 µM,DU-145 [1],14%
COc1ccc(Cn2c(=S)oc3ccc(C)cc32)cc1,inhibition at 100 µM,DU-145 [1],36%
